{"data": "Experimental data from different studies", "target": "Ephrin type-B receptor 2 (EPHB2, Homo sapiens, UniProt P29323)", "Sequence (P29323 19-1055, as in one of the studies)": "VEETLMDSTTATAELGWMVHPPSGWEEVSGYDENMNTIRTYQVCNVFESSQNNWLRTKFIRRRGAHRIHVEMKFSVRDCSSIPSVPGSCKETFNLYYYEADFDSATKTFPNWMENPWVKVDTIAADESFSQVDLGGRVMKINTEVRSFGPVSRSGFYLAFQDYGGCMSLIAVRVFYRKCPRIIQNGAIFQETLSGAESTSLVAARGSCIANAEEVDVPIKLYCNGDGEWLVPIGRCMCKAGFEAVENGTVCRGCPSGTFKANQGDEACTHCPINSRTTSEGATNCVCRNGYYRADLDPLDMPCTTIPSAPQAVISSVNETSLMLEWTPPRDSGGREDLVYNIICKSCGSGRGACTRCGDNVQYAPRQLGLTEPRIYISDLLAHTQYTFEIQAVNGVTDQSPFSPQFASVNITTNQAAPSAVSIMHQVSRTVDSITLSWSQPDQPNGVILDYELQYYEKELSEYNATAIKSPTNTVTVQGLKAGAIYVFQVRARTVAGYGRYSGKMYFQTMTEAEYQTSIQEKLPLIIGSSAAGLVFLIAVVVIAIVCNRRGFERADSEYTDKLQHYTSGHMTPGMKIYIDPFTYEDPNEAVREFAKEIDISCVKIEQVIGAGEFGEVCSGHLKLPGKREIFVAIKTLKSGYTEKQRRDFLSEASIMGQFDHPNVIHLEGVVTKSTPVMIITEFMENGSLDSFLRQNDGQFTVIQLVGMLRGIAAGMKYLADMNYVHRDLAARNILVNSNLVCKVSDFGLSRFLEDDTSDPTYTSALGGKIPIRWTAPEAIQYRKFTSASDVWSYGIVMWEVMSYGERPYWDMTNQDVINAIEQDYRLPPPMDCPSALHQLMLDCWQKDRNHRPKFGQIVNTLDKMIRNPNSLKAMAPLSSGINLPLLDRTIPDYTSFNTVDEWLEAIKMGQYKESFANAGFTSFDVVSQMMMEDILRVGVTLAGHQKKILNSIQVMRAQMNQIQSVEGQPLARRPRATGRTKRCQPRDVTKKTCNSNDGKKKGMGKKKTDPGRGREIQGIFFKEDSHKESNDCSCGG", "note": "Protocols differ between the studies behind these lines."}
{"Structure (SMILES)": "CC(C)(C)c1cc(C=C(C#N)C#N)cc(Br)c1O", "observed": "enzyme activity", "mode": "inhibitor", "tested at": "0.5 µM", "endpoint": "remaining activity", "result": "100%"}
{"Structure (SMILES)": "COc1cc(Nc2ncc(F)c(Nc3ccc4c(n3)NC(=O)C(C)(C)O4)n2)cc(OC)c1OC", "observed": "binding", "technique": "competition with immobilised ligand", "tested at": "10 µM", "endpoint": "inhibition", "result": "50%"}
{"Structure (SMILES)": "Cn1cc(-c2cccc(N3CCc4c(sc5c4CC(C)(C)C5)C3=O)c2CO)cc(Nc2ccncn2)c1=O", "observed": "enzyme activity", "mode": "inhibitor", "tested at": "1 µM", "endpoint": "inhibition", "result": "1%"}
{"Structure (SMILES)": "Cn1cncc1[C@@](O)(COc1ccc(C#N)cc1-c1ccc(OC(F)(F)F)cc1)c1ccc(C#N)cc1", "observed": "cell-free assay", "technique": "competition with immobilised ligand", "tested at": "1 µM", "endpoint": "remaining binding", "result": "100%"}
{"Structure (SMILES)": "Cc1nn(C)cc1-c1nc2c(N3CCN(Cc4ccc(Cl)cc4)CC3)c(Cl)cnc2[nH]1", "observed": "binding", "technique": "competition with immobilised ligand", "tested at": "1 µM", "endpoint": "remaining binding", "result": "100%"}
{"Structure (SMILES)": "COc1ncccc1-c1cnn2ccc(N3CCN(C(=O)OC(C)C)CC3)nc12", "observed": "binding", "technique": "competition with immobilised ligand", "tested at": "1 µM", "endpoint": "remaining binding", "result": "77%"}
{"Structure (SMILES)": "O=c1[nH]c2ccccc2n1C1CCN(Cc2ccc(-c3[nH]c4cc5ncnc5cc4nc3-c3ccccc3)cc2)CC1", "observed": "cell-free assay", "tested at": "0.5 µM", "endpoint": "remaining signal", "result": "108%"}
{"Structure (SMILES)": "N#CC1(c2ccccn2)CCN(Cc2cc(C(=O)O)c(=O)n3ccccc23)CC1", "observed": "cell-free assay", "technique": "competition with immobilised ligand", "tested at": "1 µM", "endpoint": "remaining binding", "result": "100%"}
{"Structure (SMILES)": "Cn1cc(-c2cc(F)cc(N3CCn4c(cc5c4CCCC5)C3=O)c2CO)cc(Nc2ccc(N3CCN(C4COC4)CC3)cn2)c1=O", "observed": "enzyme activity", "mode": "inhibitor", "tested at": "0.1 µM", "endpoint": "inhibition", "result": "14%"}
